# What was measured:
# [1] = Cytotoxicity against mouse RAW264.7 cells assessed as survival rate at 200 uM measured in absence of LPS by MTT assay relative to control; assay type: cell-based; details: read-out: Survival
# How it was run: (§1)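 RAW 264.7 mouse macrophages treated with compound at 200 μM, with or without 1 μg/mL LPS. Viability read by MTT and expressed as survival rate (%). Values are means ± SD, n = 3.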
# [2] = test system: RAW264.7; test: Antiinflammatory activity in mouse RAW264.7 cells assessed as inhibition of LPS-induced nitric oxide production at 40 uM by griess assay relative to control; assay type: functional
# How it was run: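 LPS-stimulated RAW 264.7 mouse macrophages; nitric oxide production measured; single-concentration screen of inhibition relative to control. Dexamethasone as positive control.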
# [3] = test system: RAW264.7; test: Antiinflammatory activity in mouse RAW264.7 cells assessed as inhibition of LPS-induced nitric oxide production by griess assay; assay type: functional, cell-based
# How it was run: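 RAW 264.7 mouse macrophages induced with LPS; NO production measured over five test concentrations to derive IC50; means ± SD, n = 3; dexamethasone positive control.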
# [4] = Cytotoxicity against mouse RAW264.7 cells assessed as survival rate at 200 uM measured in presence of LPS by MTT assay relative to control; assay type: cell-based; details: read-out: Survival; how it was run: as §1
# [5] = test system: RAW264.7; test: Cytotoxicity against mouse RAW264.7 cells at 200 uM measured in absence of LPS by MTT assay; assay type: cell-based; details: raw264.7, 200 µM
# How it was run: (§2)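 MTT viability of RAW 264.7 mouse macrophages exposed to compound at 200 μM, with or without 1 μg/mL LPS; reported as cell survival rate (%).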
# [6] = test system: RAW264.7; test: Cytotoxicity against mouse RAW264.7 cells at 200 uM measured in presence of LPS by MTT assay; assay type: cell-based; details: raw264.7, 200 µM; how it was run: as §2
SMILES,viability at 200 µM [1] [%],inhibition at 40 µM [2] [%],IC50 [3] [µM],viability at 200 µM [4] [%],Activity [5],Activity [6]
CC1(C)[C@@H](O)[C@H](O)[C@H]2[C@](C)(O)[C@@H]3CC[C@@H]4[C@@H](O)[C@@]3(C[C@@H](O)[C@@]21O)C[C@@]4(C)O,97,> 50,8,90.4,–,–
CC1(C)[C@H]2O[C@H]2[C@H]2[C@](C)(O)[C@@H]3CC[C@@H]4[C@@H](O)[C@@]3(C[C@@H](O)[C@@]21O)C[C@@]4(C)O,96.5,> 50,7,98.4,–,–
C=C1[C@@H]2[C@@H](O)[C@H](O)C(C)(C)[C@@]2(O)[C@H](O)C[C@]23C[C@@](C)(O)[C@H](CC[C@@H]12)[C@H]3O,98.1,> 50,8.1,97.5,–,–
C=C1[C@@H]2[C@@H]3O[C@@H]3C(C)(C)[C@@]2(O)[C@H](O)C[C@]23C[C@@](C)(O)[C@H](CC[C@@H]12)[C@H]3O,90.3,> 50,35.4,92,–,–
CO[C@H]1[C@H](O)C(C)(C)[C@@]2(O)[C@H](OC(C)=O)C[C@]34C[C@@](C)(O)[C@H](CC[C@H]3[C@@](C)(O)[C@H]12)[C@H]4O,98.3,> 50,4.6,97.3,–,–
CC(=O)O[C@@H]1[C@H]2CC[C@H]3[C@@](C)(O)[C@@H]4[C@@H]5O[C@@H]5C(C)(C)[C@@]4(O)[C@H](O)C[C@@]13C[C@@]2(C)O,–,–,> 40,–,Non-Toxic,Non-Toxic
CC(=O)O[C@@H]1C[C@]23C[C@@](C)(OC(C)=O)[C@H](CC[C@H]2[C@@](C)(O)[C@@H]2[C@@H]4O[C@@H]4C(C)(C)[C@@]12O)[C@H]3O,98.9,> 50,10.1,99.7,–,–
C=C1[C@@H]2[C@@H](OC)[C@H](O)C(C)(C)[C@@]2(O)[C@H](O)C[C@]23C[C@@](C)(O)[C@H](CC[C@@H]12)[C@H]3O,–,–,> 40,–,Non-Toxic,Non-Toxic
CO[C@@H]1[C@H]2C(C)=C3CC[C@@H]4[C@@H](O)[C@@]3(C[C@@H](OC(C)=O)[C@]2(O)C(C)(C)[C@H]1O)C[C@@]4(C)O,–,–,> 40,–,Non-Toxic,Non-Toxic
C=C1[C@@H]2[C@@H](O)[C@H](O)C(C)(C)[C@@]2(O)[C@H](OC(C)=O)C[C@]23C=C(C)[C@H](CC[C@@H]12)[C@H]3O,–,–,> 40,–,Non-Toxic,Non-Toxic
CO[C@H]1[C@H](O)C(C)(C)[C@@]2(O)[C@H](O)C[C@]34C[C@@](C)(O)[C@H](CC[C@H]3[C@@](C)(O)[C@H]12)[C@H]4O,–,–,> 40,–,Non-Toxic,Non-Toxic
CC(=O)O[C@@H]1C[C@]23C[C@@](C)(O)[C@H](CC[C@H]2[C@@](C)(O)[C@@H]2[C@@H]4O[C@@H]4C(C)(C)[C@@]12O)[C@H]3O,101,> 50,2.8,93.6,–,–
CC(=O)O[C@@H]1C[C@]23C[C@@](C)(O)[C@H](CC[C@H]2[C@@](C)(O)[C@@H]2C[C@H](O)C(C)(C)[C@@]12O)[C@H]3O,–,–,> 40,–,Non-Toxic,Non-Toxic
CO[C@H]1[C@H](O)C(C)(C)[C@@]2(O)[C@H](OC(C)=O)C[C@]34C[C@@](C)(O)[C@H](CC[C@H]3[C@@](C)(O)[C@H]12)[C@H]4O[C@H]1[C@H](O)C(C)(C)[C@@]2(O)[C@H](OC(C)=O)C[C@]34C[C@@](C)(O)[C@H](CC[C@H]3[C@@](C)(O)[C@H]12)[C@H]4O,–,–,> 40,–,Non-Toxic,Non-Toxic
CO[C@@H]1[C@H]2[C@@H](C)[C@]34CC[C@H]5C(C)=C[C@]3(C[C@@H](OC(C)=O)[C@]2(O4)C(C)(C)[C@H]1O)[C@@H]5O,–,–,> 40,–,Non-Toxic,Non-Toxic
CC(=O)O[C@@H]1C[C@]23C[C@@](C)(O)[C@H](CC[C@H]2[C@@](C)(O)[C@@H]2[C@@H](O)[C@H](O)C(C)(C)[C@@]12O)[C@H]3O,98.8,> 50,9.3,99.8,–,–
CC(=O)O[C@@H]1[C@H]2CC[C@H]3[C@@](C)(O)[C@@H]4[C@@H](O)[C@H](O)C(C)(C)[C@@]4(O)[C@H](OC(C)=O)C[C@@]13C[C@@]2(C)O,97.4,> 50,10.3,93.9,–,–
C=C1[C@@H]2[C@@H](OC)[C@H](O)C(C)(C)[C@@]2(O)[C@H](OC(C)=O)C[C@]23C[C@@](C)(O)[C@H](CC[C@@H]12)[C@H]3O,–,–,> 40,–,Non-Toxic,Non-Toxic
C=C1[C@@H]2[C@@H](O)[C@H](O)C(C)(C)[C@@]2(O)[C@H](OC(C)=O)C[C@]23C[C@@](C)(O)[C@H](CC[C@@H]12)[C@H]3O,–,–,> 40,–,Non-Toxic,Non-Toxic
CC(=O)O[C@@H]1C[C@]23C=C(C)[C@H](CC[C@H]2[C@@](C)(O)[C@@H]2[C@@H]4O[C@@H]4C(C)(C)[C@@]12O)[C@H]3O,–,–,> 40,–,Non-Toxic,Non-Toxic
CO[C@H]1[C@H](O)C(C)(C)[C@@]2(O)[C@H](OC(C)=O)C[C@]34C[C@@](C)(O)[C@H](CC[C@H]3[C@@](C)(O)[C@H]12)[C@H]4OC(C)=O,–,–,> 40,–,Non-Toxic,Non-Toxic
C=C1C[C@@]23C[C@@H](O)[C@@]4(O)C([C@@H]5O[C@@H]5C4(C)C)[C@](C)(O)[C@@H]2CC[C@@H]1[C@H]3O (some centres not stated),–,–,> 40,–,Non-Toxic,Non-Toxic
C=C1[C@@H]2CC[C@@H]3C[C@@]2(C[C@@H](O)[C@@]2(O)[C@H]1C[C@H](O)[C@]2(C)CO)C[C@@]3(C)O,–,–,> 40,–,Non-Toxic,Non-Toxic
C=C1[C@@H]2CC[C@@H]3C[C@@]2(C[C@@H](OC(C)=O)[C@@]2(O)[C@H]1C[C@H](O)C2(C)C)C[C@@]3(C)O,–,–,> 40,–,Non-Toxic,Non-Toxic
C=C1C[C@@]23C[C@@H](OC(C)=O)[C@@]4(O)[C@@H]([C@@H](O)[C@H](O)C4(C)C)[C@](C)(O)[C@@H]2CC[C@@H]1[C@H]3O,–,–,> 40,–,Non-Toxic,Non-Toxic
CC(=O)O[C@@H]1C[C@@]23C[C@]4(C)O[C@@H](C[C@@H]4[C@H]2O)[C@H]3[C@@](C)(O)C2[C@@H]3O[C@@H]3C(C)(C)[C@]21O (some centres not stated),–,–,> 40,–,Non-Toxic,Non-Toxic
C=C1[C@@H]2CC[C@@H]3C[C@@]2(C[C@@H](O)[C@@]2(O)[C@H]1C[C@H](O)C2(C)C)C[C@@]3(C)O,96.4,> 50,3.5,93.8,–,–
C=C1[C@@H]2CC[C@@H]3[C@@H](O)[C@@]2(C[C@@H](O)[C@@]2(O)[C@H]1C[C@H](O)C2(C)C)C[C@@]3(C)O,–,–,> 40,–,Non-Toxic,Non-Toxic
C[C@@H]1C[C@H]2[C@@H]3CCC4=CC(=O)C=C[C@]4(C)[C@@]3(F)[C@@H](O)C[C@]2(C)[C@@]1(O)C(=O)CO [DEXAMETHASONE],97.7,–,0.8,97.1,–,–
